In ChEMBL document CHEMBL1156597, “Structure-activity relationship of kahalalide F synthetic analogues” (J Med Chem, 2008):

Assays:
[1] = Cytotoxicity against human IGROV-ET cells after 48 hrs by SRB assay; type: functional; conditions: for GI50: read-out: GI50; for CC50: read-out: LC50 (the source's name)
How it was run: (§1)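 Cells grown in RPMI 1640 with 10% FBS and penicillin/streptomycin at 37 °C and 5% CO₂, trypsinized, then seeded at 5 × 10³/well. After 18 h drug-free attachment, samples in DMSO/EtOH/PBS (0.5:0.5:99) were added for 48 h continuous exposure. Cells were fixed with cold TCA (1 h, 4 °C) and stained with SRB (10 min). Tris-solubilized stain read at 490 nm. Triplicate wells, mean ± SD; GI₅₀ derived.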

HT-29 = assay: Cytotoxicity against human HT29 cells after 48 hrs by SRB assay; type: functional, cell-based; conditions: Homo sapiens, HT-29, 48 h; for CC50: read-out: LC50 (the source's name); how it was run: as §1
LNCaP = assay: Cytotoxicity against human LNcaP cells after 48 hrs by SRB assay; type: functional; conditions: for CC50: read-out: LC50 (the source's name); how it was run: as §1
LoVo [2] = assay: Cytotoxicity against human LoVo cells after 48 hrs by SRB assay; type: functional; conditions: for CC50: read-out: LC50 (the source's name)
K562 = assay: Cytotoxicity against human K562 cells after 48 hrs by SRB assay; type: functional; conditions: K562, 48 h; for CC50: read-out: LC50 (the source's name); how it was run: as §1
[3] = Cytotoxicity against human HeLa-APL cells after 48 hrs by SRB assay; type: functional; how it was run: as §1
A549 = assay: Cytotoxicity against human A549 cells after 48 hrs by SRB assay; type: functional, cell-based; conditions: Homo sapiens, A549, 48 h; for GI50: read-out: GI50; how it was run: as §1
DU-145 = assay: Cytotoxicity against human DU145 cells after 48 hrs by SRB assay; type: functional, cell-based; conditions: Homo sapiens, DU-145, 48 h; for GI50: read-out: GI50; for CC50: read-out: LC50 (the source's name); how it was run: as §1
HeLa = assay: Cytotoxicity against human HeLa cells after 48 hrs by SRB assay; type: functional; conditions: for CC50: read-out: LC50 (the source's name); how it was run: as §1
[4] = Cytotoxicity against human IGROV cells after 48 hrs by SRB assay; type: functional; conditions: for CC50: read-out: LC50 (the source's name); how it was run: as §1
PANC-1 = assay: Cytotoxicity against human PANC1 cells after 48 hrs by SRB assay; type: functional; conditions: PANC-1, 48 h; for CC50: read-out: LC50 (the source's name); how it was run: as §1
SK-BR-3 = assay: Cytotoxicity against human SKBR3 cells after 48 hrs by SRB assay; type: functional; conditions: SK-BR-3, 48 h; for GI50: read-out: GI50; for CC50: read-out: LC50 (the source's name); how it was run: as §1
LoVo [5] = assay: Cytotoxicity against human doxorubicin resistant LoVo cells after 48 hrs by SRB assay; type: functional; conditions: for CC50: read-out: LC50 (the source's name); how it was run: as §1
SK-MEL-28 = assay: Cytotoxicity against human SK-MEL-28 cells after 48 hrs by SRB assay; type: functional, cell-based; conditions: Homo sapiens, SK-MEL-28, 48 h; for GI50: read-out: GI50; for CC50: read-out: LC50 (the source's name); how it was run: as §1

Row | Compound | TGI [1] [nM] | GI50 [1] [nM] | CC50 [1] [nM] | GI50 (HT-29) [nM] | TGI (HT-29) [nM] | CC50 (HT-29) [nM] | GI50 (LNCaP) [nM] | TGI (LNCaP) [nM] | CC50 (LNCaP) [nM] | GI50 (LoVo [2]) [nM] | TGI (LoVo [2]) [nM] | CC50 (LoVo [2]) [nM] | GI50 (K562) [nM] | TGI (K562) [nM] | CC50 (K562) [nM] | GI50 [3] [nM] | LC50 (concentration giving 50% net cell kill) [3] [nM] | TGI [3] [nM] | LC50 (A549) [nM] | TGI (A549) [nM] | further results
1 | C/C=C1\NC(=O)[C@H](Cc2ccccc2)NC(=O)[C@@H](C(C)C)NC(=O)[C@@H]([C@H](C)CC)NC(=O)[C@H](NC(=O)[C@H](NC(=O)[C@H](CCCN)NC(=O)[C@H]2CCCN2C(=O)[C@H](NC(=O)[C@@H](NC(=O)[C@@H](NC(=O)[C@@H](CC2CCCCC2)NC(=O)CCCC(C)C)[C@@H](C)O)C(C)C)C(C)C)[C@H](C)CC)[C@H](C)OC(=O)[C@H](C(C)C)NC1=O | 1230 | 1090 | 373 | 2010 | 2310 | 2650 | 2980 | 3460 | 1720 | 2090 | 2130 | 2180 | 2100 | 3070 | 2340 | 1450 | 1140 | 1290 | 1770 | 2180 | GI50 (A549): 1970 nM; TGI (DU-145): 1200 nM; GI50 (DU-145): 1410 nM; CC50 (DU-145): 1030 nM; GI50 (HeLa): 1300 nM; TGI (HeLa): 1090 nM; CC50 (HeLa): 917 nM; TGI [4]: 8320 nM; GI50 ([4]; read-out: GI50): 1270 nM; CC50 [4]: 401 nM; CC50 (PANC-1): 2440 nM; TGI (SK-BR-3): 862 nM; GI50 (SK-BR-3): 789 nM; CC50 (SK-BR-3): 4990 nM; GI50 (LoVo [5]): 825 nM; TGI (LoVo [5]): 746 nM; CC50 (LoVo [5]): 247 nM; TGI (SK-MEL-28): 1470 nM; GI50 (SK-MEL-28): 1730 nM; CC50 (SK-MEL-28): 1230 nM
2 | C/C=C1\NC(=O)[C@H](Cc2ccccc2)NC(=O)[C@@H](C(C)C)NC(=O)[C@@H]([C@H](C)CC)NC(=O)[C@H](NC(=O)[C@H](NC(=O)[C@H](CCCN)NC(=O)[C@H]2CCCN2C(=O)[C@H](NC(=O)[C@H](CCCN)NC(=O)[C@@H](NC(=O)[C@H](NC(=O)CCCC(C)C)C(C)C)[C@@H](C)O)C(C)C)[C@H](C)CC)[C@H](C)OC(=O)[C@H](C(C)C)NC1=O | 1340 | 1350 | 638 | 4610 | 4910 | 2350 | 1760 | 2730 | 1390 | 3610 | 4540 | 3900 | 218 | 950 | 1910 | 1110 | 1270 | 1190 | 1810 | 3670 | GI50 (A549): 2920 nM; TGI (DU-145): 1330 nM; GI50 (DU-145): 1230 nM; CC50 (DU-145): 1440 nM; GI50 (HeLa): 1280 nM; TGI (HeLa): 1070 nM; CC50 (HeLa): 898 nM; CC50 [4]: 758 nM; GI50 (PANC-1): 1730 nM; TGI (PANC-1): 2080 nM; CC50 (PANC-1): 2290 nM; TGI (SK-BR-3): 5240 nM; GI50 (SK-BR-3): 4460 nM; CC50 (SK-BR-3): 1050 nM; GI50 (LoVo [5]): 7590 nM; TGI (LoVo [5]): 7660 nM; CC50 (LoVo [5]): 3710 nM; TGI (SK-MEL-28): 1410 nM; GI50 (SK-MEL-28): 1520 nM; CC50 (SK-MEL-28): 1290 nM
